T cruzi HTS: inhibitors of intracellular Trypanosoma cruzi, primary screen, cell-based, plate reader, single point, set 2; intracellular Trypanosoma cruzi in host cells; activity score (inhibition), % at 5.01 µM; actives 4.9% (n = 22,000); AID 651903, 2012; in the data active means activity score above about 55%;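 further: parasites and compound incubated about four days before reading; 0% = median of neutral control wells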
INS-1E rescue: protection of INS-1E cells from cytokine death, primary screen, ATP luminescence, single point | INS-1E cytokine-induced death, 48 h; normalised: neutral wells 0, positive control 100 | protection from cytokine-induced ATP loss, % at 10 µM | actives 0.1% (n = 20,000) | AID 488910, 2010;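 active means mean replicate protection from cytokine-induced ATP loss at least 50% and at least 75% of replicates each reaching 50%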
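Material: INS-1E rat cells; Quantity: 8000 cells/well; Buffer or medium: phenol-red-free RPMI with 5% fetal bovine serum; Probe or stimulus: cytokine cocktail of IFN-γ, TNF-α and IL-1β; Compound dosing: single test concentration per compound, delivered by pin transfer; Incubation: 48 h co-treatment, 10 min post-lysis read; Signal: CellTiter-Glo luminescence.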
A1 apoptosis 2: A1 inhibitors via caspase activation, primary screen, cell-based, luminescence, HTS, two replicates; AID 2465, 2010; caspase activation, % (test concentration not listed); MEF A1-2A-BIM cells, caspase-Glo luminescence, 3 h; percent of clofoctol response, DMSO zero; 24,000 tested, under 10 active; in the data active means caspase activation above about 5.9%
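system = A1-2A-BIM-expressing MEF cells | quantity = 2500 MEF cells/well | dosing = 50 nL compound per well, pinned | schedule = overnight cell settling, then 3 h compound exposure, 37 °C | signal = luminescence from DEVD-luciferin Caspase-Glo reagent, 1:1 in 50 mM HEPES, 1 h RT | read-out = Caspase-3/7 activation, seen as rise in luminescence signal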
The depositor's hits bear a star; . = not tested or not shown. The full list was thinned out, with hits kept by preference.

SMILES	T cruzi HTS	INS-1E rescue	A1 apoptosis 2
O=C(CCCCCCC(=O)Nc1ccccc1O)N/N=C/c1ccccn1	-1.5	5.8	0.3
Cn1cc(/C=N\NC(=O)c2ccccc2O)c2ccccc21	-21.6	13.8	.
C[C@@H]1CN([C@@H](C)CO)C(=O)Cc2cc(NC(=O)Nc3ccc(C(F)(F)F)cc3)ccc2O[C@@H]1CN(C)S(=O)(=O)c1cn(C)cn1	7.7	5.4	.
C[C@@H]1CN([C@@H](C)CO)C(=O)Cc2cc(NS(=O)(=O)c3ccccc3)ccc2O[C@@H]1CN(C)Cc1ccc(C(F)(F)F)cc1	-7.4	4.8	0.0
C[C@@H]1CN([C@H](C)CO)C(=O)c2cccc(NC(=O)c3ccncc3)c2O[C@@H]1CN(C)Cc1ccc(-c2ccccc2)cc1	66.7*	-20.9	-1.4
C[C@H](CO)N1C[C@H](C)[C@H](CN(C)Cc2ccccc2)Oc2ccc(N(C)C)cc2C1=O	-3.7	1.6	-0.5
CC(C)=CCC[C@@H](C)C/C=N/NC(=O)CCCCCCC(=O)O	-3.1	7.2	1.5
C[C@@H]1CN([C@H](C)CO)C(=O)Cc2cc(NC(=O)Cc3cn(C)c4ccccc34)ccc2O[C@H]1CN(C)Cc1ccc(Oc2ccccc2)cc1	77.7*	-19.8	.
C[C@@H]1CN([C@@H](C)CO)C(=O)c2cccc(NC(=O)Nc3ccc(C(F)(F)F)cc3)c2O[C@@H]1CN(C)Cc1ccc(Oc2ccccc2)cc1	87.4*	-91.8	.
COc1ccc(S(=O)(=O)Nc2ccc3c(c2)CC(=O)N([C@@H](C)CO)C[C@H](C)[C@H](CN(C)Cc2ccc(Cl)c(Cl)c2)O3)cc1	73.2*	-21.3	.
C[C@@H]1CN([C@H](C)CO)C(=O)Cc2cc(N(C)C)ccc2O[C@H]1CN(C)Cc1ccc(C(=O)Nc2ccccc2N)cc1	68.8*	17.5	.
C[C@@H]1CCCCO[C@@H](CN(C)S(C)(=O)=O)[C@H](C)CN([C@H](C)CO)C(=O)c2cc(NS(=O)(=O)c3cn(C)cn3)ccc2O1	.	.	1.1
C[C@@H]1CCCCO[C@H](CN(C)S(=O)(=O)c2cccs2)[C@@H](C)CN([C@@H](C)CO)C(=O)c2cc(NC(=O)CCC(F)(F)F)ccc2O1	.	.	0.8
COc1cc(/C=N/NC(=O)c2ccccc2O)c([N+](=O)[O-])cc1OC	0.5	-67.6	0.1
O=C(CCCCCC(=O)Nc1ccccc1O)N/N=C/c1ccc(O)cc1	-2.8	5.9	0.6
CC(C)NC(=O)Nc1cccc2c1O[C@H](CN(C)Cc1ccc(C(=O)Nc3ccccc3N)cc1)[C@H](C)CN([C@H](C)CO)C2=O	50.9	-5.4	-0.2
C[C@@H]1CN([C@H](C)CO)C(=O)Cc2cc(N(C)C)ccc2O[C@@H]1CN(C)Cc1ccc(C(=O)Nc2ccccc2N)cc1	63.0*	-13.9	-0.5
C[C@H](CO)N1C[C@H](C)[C@H](CN(C)S(=O)(=O)c2ccc(Cl)cc2)Oc2ccc(NC(=O)Cc3cn(C)c4ccccc34)cc2C1=O	50.0	-8.5	-0.7
CC(C)NC(=O)N(C)C[C@H]1OCCCC[C@@H](C)Oc2ccc(NS(=O)(=O)c3ccccc3)cc2C(=O)N([C@@H](C)CO)C[C@@H]1C	.	.	0.4
Cc1cccc(CN(C)C[C@@H]2Oc3ncc(C#Cc4ccccc4)cc3C(=O)N([C@H](C)CO)C[C@@H]2C)c1	73.6*	.	0.4
C[C@H]1CN([C@@H](C)CO)C(=O)Cc2cc(NC(=O)Cc3cn(C)c4ccccc34)ccc2O[C@@H]1CN(C)Cc1ccc(Oc2ccccc2)cc1	50.5	-15.4	.
COc1ccc(S(=O)(=O)Nc2ccc3c(c2)C(=O)N([C@@H](C)CO)C[C@H](C)[C@H](CN(C)Cc2ccc(C(=O)Nc4ccccc4N)cc2)O3)cc1	10.3	-2.6	1.5
O=C(N/N=C/c1cc(O)ccc1Br)c1ccccc1O	-7.1	-44.9	-6.0
C[C@H]1CN([C@@H](C)CO)C(=O)c2cccc(NC(=O)c3nc4ccccc4s3)c2O[C@H]1CN(C)Cc1ccc(C(=O)Nc2ccccc2N)cc1	79.4*	-9.9	1.3
CCCN(C)C[C@@H]1OCCCC[C@H](C)Oc2ccc(NC(=O)NC3CCCCC3)cc2C(=O)N([C@@H](C)CO)C[C@@H]1C	.	.	0.8
COc1ccc(S(=O)(=O)N(C)C[C@H]2OCc3cn(nn3)CCCC(=O)N([C@H](C)CO)C[C@H]2C)cc1	-13.6	.	-0.2
C[C@@H]1CN([C@@H](C)CO)C(=O)c2cc(NC(=O)c3ccccc3)ccc2O[C@@H](C)CCCCO[C@H]1CN(C)C(=O)NC1CCCCC1	.	.	0.4

Screens deposited in PubChem BioAssay by Broad Institute.
